Columns and labels:
[1] = humans, given intravenously; cited from earlier work
[2] = tested on: thyroparathyroidectomized (TPTx) rats; test: TPTx rat 7-day efficacy study; assay type: in vivo, Sprague–Dawley rats
Procedure, shortened: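 Female TPTx SD rats, 250–300 g, randomised on baseline calcium and weight (n = 12). Daily SC dosing in PBS (1 mL/kg) for 7 days. Day-1 jugular serum drawn from two cohorts at 0, 2, 6, 10, 18 and 24 h; calcium and phosphate measured on a Hitachi 7180. Predose serum on days −6, 4 and 7 assayed by osteocalcin, PINP and CTX-I ELISAs.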

[3] = tested on: thyroparathyroidectomized (TPTx) rats; test: TPTx rat 28-day efficacy study; assay type: in vivo, Sprague–Dawley rats; conditions: daily SC 10 nmol/kg
Procedure, shortened: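 Female thyroparathyroidectomised Crl-CD SD rats, 215–290 g, randomised on baseline serum calcium and body weight after 9 days of acclimation. Daily SC dosing in PBS (1 mL/kg) for 28 days. Jugular serum taken in two alternating cohorts on days 1, 12 and 27 at 0, 2, 6, 10 and 24 h, run on a Hitachi 7180 analyser (n = 5/cohort). Urine n = 10/group. Distal femur BMD by pQCT, n = 10/group.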

For “PTH: endogenous human polypeptide, 84 amino acids in length”, the plasma half-life [1] is given as “less than 10 min”.

B1: PTH(1-84): Recombinant human PTH(1-84), Natpara (Takeda); native parathyroid hormone comparator (protein, UniProt P01270 32-115, looked up)
Parathyroid hormone: SVSEIQLMHNLGKHLNSMERVEWLRKKLQDVHNFVALGAPLAPRDAGSQRPRKKEDNVLVESHEKSLGEADKADVNVLTKAKSQ
modifications: Parathyroid hormone
With B1 the “serum calcium, day 1 after first dose” value ([2]; SC 3 nmol/kg, 0–24 h) was “unaffected”, the “bone formation markers osteocalcin and PINP” value ([2]; daily SC 3 nmol/kg, serum, days 4 and 7) was “only induced a small increase” and the “serum phosphate, days 4 and 7” value ([2]; daily SC 3 nmol/kg, three timepoints) was “only transiently lower serum phosphate at the 2 h timepoints”. The “bone remodeling markers (osteocalcin, CTX, PINP)” value [3] was “increased serum concentrations of osteocalcin and CTX, but had only minimal effect on PINP”, the “BMD, cortical region of the diaphysis (pQCT)” value ([3]; 28 days) was “small but statistically significant decrease in BMD” and the serum calcium ([3]; 28 days, days 1, 12, 27) was “no increase or only small increases in serum calcium”. For the same molecule, the “BMD, distal femur metaphysis (pQCT)” value ([3]; 28 days, vs TPTx: vehicle) was “unchanged or slightly increased”, the “urinary calcium (creatinine-normalized)” value ([3]; days 1, 14, 27) was “not significantly increased” and the serum phosphate ([3]; days 12 and 27) was “much smaller decrease in serum phosphate”.

From paper PMC11078046 (JBMR Plus, 2024)
